Published values of several laboratories.
Compare with care: the assays were run in different laboratories. pEC50, pIC50: −log10 of the molar value. In brackets after ≈: the same amount, converted by molar mass.

Cc1cccc(-n2ncc(Cl)c(Cl)c2=O)c1 — pIC50 (HCC827; cell growth or viability, resazurin; 96 h): 7.05
OC(Cn1cncn1)(Cn1cncn1)c1ccc(F)cc1F — MIC (Cryptococcus neoformans; microbial growth, broth dilution): 3.12 µg/mL (≈ 10.2 µM)
O=C1CCc2ccc(O)c(c2)Oc2ccc(cc2)/C=C\CO1 — pIC50 (tubulin polymerisation, inhibitor): < 4.40
Cc1cc(N(CCO)CCO)ccc1C=O — IC50 (CAKI-1; cell growth or viability): > 10 µg/mL
O=C1CCc2ccc(O)c(c2)Oc2ccc(cc2)[C@H]2O[C@@H]2CO1 — pIC50 (tubulin polymerisation, inhibitor): < 4.40
CN1C[C@H](C(=O)N[C@]2(C)O[C@@]3(O)[C@@H]4CCCN4C(=O)[C@H](Cc4ccccc4)N3C2=O)C=C2c3cccc4[nH]cc(c34)C[C@H]21 — pEC50 (WI-38; cell growth or viability, MTT; 72 h): 4.24
CN[C@@H]1[C@H](O)[C@H](NC)[C@H]2O[C@@]3(O)C(=O)C[C@@H](C)O[C@H]3O[C@@H]2[C@H]1O — MIC (Proteus vulgaris; microbial growth, broth dilution; ATCC33420): 50 µg/mL (≈ 150 µM)
O=[N+]([O-])c1ccc(C2=[N+]([O-])c3ccccc3N3CCN=C23)cc1 — MIC50 (Clostridium perfringens; microbial growth): ≤ 0.06 µg/mL
N.N.[Cl][Pt][Cl] — pIC50 (HCC827; cell growth or viability, MTT; 72 h): 5.22
CCCCCCCC(=O)NP(=O)(O)O — MIC (Bacillus subtilis; microbial growth; ATCC23857): > 200 µg/mL
COc1ccc(/C=C\c2cc(OC)c(OC)c(OC)c2)cc1 — pIC50 (tubulin polymerisation, inhibitor, absorbance): 5.96
Cc1ncc([N+](=O)[O-])n1CCO — MIC50 (Clostridium perfringens; microbial growth): 0.5 µg/mL (≈ 2.92 µM)
O=C(CCCCCCCCCCOc1ccccc1)NP(=O)(O)O — MIC (Bacillus subtilis; microbial growth; ATCC23857): > 200 µg/mL
